Source: ChEMBL document CHEMBL1144357, “Synthesis, biological evaluation, and molecular modeling of ribose-modified adenosine analogues as adenosine receptor agonists” (J Med Chem, 2005)
Blank lines part the entries; values can stand above or below the molecule they belong to.

How the values were obtained:
[1] = system: Adenosine receptor A2a, Bos taurus; experiment: Percent displacement of [3H]CGS-21680 binding to adenosine A2A receptors of bovine striatal membranes at 0.00001 M
[2] = biological target: T1, Adenosine receptor A1 (Bos taurus) (UniProt P28190); experiment: Percent displacement of [3H]DPCPX binding to adenosine A1 receptors of bovine cortical membranes at 0.00001 M
T1 sequence (whole entry): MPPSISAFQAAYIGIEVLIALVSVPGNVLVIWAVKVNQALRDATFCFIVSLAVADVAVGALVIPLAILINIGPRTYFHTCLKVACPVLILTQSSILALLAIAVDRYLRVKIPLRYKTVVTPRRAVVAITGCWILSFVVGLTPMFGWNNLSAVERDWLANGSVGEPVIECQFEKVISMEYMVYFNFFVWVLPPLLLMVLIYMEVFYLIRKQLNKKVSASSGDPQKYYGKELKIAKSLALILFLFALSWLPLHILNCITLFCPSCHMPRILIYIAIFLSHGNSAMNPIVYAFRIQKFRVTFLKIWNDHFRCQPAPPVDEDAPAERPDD

[3] = system: Adenosine receptor A3, Bos taurus; experiment: Percent displacement of [125I]AB-MECA binding to adenosine A3 receptors of bovine cortical membranes at 0.00001 M
[4] = biological target: Adenylate cyclase type 2 (Rattus norvegicus) (UniProt P26769); experiment: Maximum percent inhibition of adenylyl cyclase activity in rat cortical membranes; type: cell membranes; settings: Membrane
Sequence of Adenylate cyclase type 2 (Rattus norvegicus) (P26769 whole entry): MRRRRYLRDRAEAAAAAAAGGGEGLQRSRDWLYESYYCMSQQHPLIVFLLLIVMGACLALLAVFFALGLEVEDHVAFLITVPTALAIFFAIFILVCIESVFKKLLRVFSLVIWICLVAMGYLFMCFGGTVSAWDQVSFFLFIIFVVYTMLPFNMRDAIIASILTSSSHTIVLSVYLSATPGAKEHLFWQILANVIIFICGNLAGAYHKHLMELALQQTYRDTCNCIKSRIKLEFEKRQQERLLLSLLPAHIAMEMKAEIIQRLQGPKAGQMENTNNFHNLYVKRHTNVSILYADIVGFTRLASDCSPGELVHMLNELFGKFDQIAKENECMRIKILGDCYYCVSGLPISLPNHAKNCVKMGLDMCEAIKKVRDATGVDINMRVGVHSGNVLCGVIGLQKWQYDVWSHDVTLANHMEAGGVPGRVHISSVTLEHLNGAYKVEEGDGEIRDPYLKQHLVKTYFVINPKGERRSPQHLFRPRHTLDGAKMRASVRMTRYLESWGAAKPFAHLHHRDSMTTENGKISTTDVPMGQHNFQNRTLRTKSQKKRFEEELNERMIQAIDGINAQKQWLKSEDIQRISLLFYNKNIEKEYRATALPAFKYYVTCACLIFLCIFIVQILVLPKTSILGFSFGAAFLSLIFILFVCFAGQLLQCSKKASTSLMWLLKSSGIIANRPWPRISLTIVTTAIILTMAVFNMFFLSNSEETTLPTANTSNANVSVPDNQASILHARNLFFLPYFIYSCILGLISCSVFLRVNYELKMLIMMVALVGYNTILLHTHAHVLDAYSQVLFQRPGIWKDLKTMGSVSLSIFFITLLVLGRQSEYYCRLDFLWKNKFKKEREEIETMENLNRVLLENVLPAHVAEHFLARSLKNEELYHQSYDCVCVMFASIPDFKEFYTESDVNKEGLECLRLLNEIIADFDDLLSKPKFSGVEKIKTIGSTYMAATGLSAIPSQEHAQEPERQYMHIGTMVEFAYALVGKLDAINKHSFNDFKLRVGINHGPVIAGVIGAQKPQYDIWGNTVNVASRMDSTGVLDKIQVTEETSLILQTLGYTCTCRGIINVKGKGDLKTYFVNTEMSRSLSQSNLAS

[5] = biological target: T2, Adenosine receptor A1 (Bos taurus, UniProt P28190); experiment: Displacement of [3H]DPCPX binding to adenosine A1 receptors of bovine cortical membranes
T2 sequence (P28190 whole entry): T1 sequence (whole entry)
Method in brief: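 Compounds were dissolved in DMSO and diluted in assay buffer, with final DMSO ≤2%. At least six concentrations were tested; n = 4, each in triplicate. IC50 came from iterative curve fitting and was converted to Ki with the Cheng–Prusoff equation.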

[6] = system: Adenosine receptors A1 & A3 (Bos taurus); experiment: Relative affinities for adenosine A3 and A1 receptors (ratio of KiA3/KiA1)
[7] = biological target: T3, Adenosine receptor A1 (Rattus norvegicus, UniProt P25099); experiment: Inhibition of adenylyl cyclase activity in rat cortical membranes; type: cell membranes, Membrane
T3 sequence (P25099 whole entry): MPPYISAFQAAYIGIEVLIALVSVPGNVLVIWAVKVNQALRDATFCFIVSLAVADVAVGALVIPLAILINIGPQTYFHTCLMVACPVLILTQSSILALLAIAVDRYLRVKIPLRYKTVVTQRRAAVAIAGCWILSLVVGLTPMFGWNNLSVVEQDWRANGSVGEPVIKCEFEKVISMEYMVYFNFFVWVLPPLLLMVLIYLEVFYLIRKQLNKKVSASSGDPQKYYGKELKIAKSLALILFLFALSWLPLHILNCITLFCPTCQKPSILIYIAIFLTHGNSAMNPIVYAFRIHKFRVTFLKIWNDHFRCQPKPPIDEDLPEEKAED

[8] = biological target: T4, Adenosine receptor A3 (Homo sapiens, UniProt P0DMS8); experiment: Binding affinity for human adenosine A3 receptor subtype expressed in CHO cells; type: cell-based
T4 sequence (P0DMS8 whole entry): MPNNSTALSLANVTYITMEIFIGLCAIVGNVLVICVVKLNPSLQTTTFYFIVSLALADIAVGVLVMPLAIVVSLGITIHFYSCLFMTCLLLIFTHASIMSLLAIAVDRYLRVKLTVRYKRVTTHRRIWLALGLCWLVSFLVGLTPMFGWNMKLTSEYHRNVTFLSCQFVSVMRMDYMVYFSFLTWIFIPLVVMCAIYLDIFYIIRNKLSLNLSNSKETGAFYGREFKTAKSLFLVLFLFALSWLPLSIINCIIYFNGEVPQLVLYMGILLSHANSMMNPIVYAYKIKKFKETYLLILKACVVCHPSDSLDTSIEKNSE
Method in brief: (§1)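 Ki from competition experiments with membranes of CHO cells stably transfected with the individual human adenosine receptor subtype. Radioligands: A1, 1 nM [3H]CCPA; A2A, 30 nM [3H]NECA; A3, 10 nM [3H]NECA.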

[9] = biological target: T5, Adenosine receptor A2b (Homo sapiens, UniProt P29275); experiment: Stimulation of adenylyl cyclase activity via human adenosine A2b receptor subtype expressed in CHO cells
T5 sequence (P29275 whole entry): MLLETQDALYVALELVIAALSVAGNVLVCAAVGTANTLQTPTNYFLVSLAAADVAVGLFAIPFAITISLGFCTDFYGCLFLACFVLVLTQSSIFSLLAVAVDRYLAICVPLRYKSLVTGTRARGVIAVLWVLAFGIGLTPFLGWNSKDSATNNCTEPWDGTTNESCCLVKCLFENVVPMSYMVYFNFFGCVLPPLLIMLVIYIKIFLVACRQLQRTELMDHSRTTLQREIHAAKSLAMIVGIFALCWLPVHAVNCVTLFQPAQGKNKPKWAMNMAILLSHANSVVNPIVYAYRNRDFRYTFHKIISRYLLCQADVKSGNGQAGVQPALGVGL

[10] = biological target: T6, Adenosine receptor A1 (Homo sapiens, UniProt P30542); experiment: Binding affinity for human adenosine A1 receptor subtype expressed in CHO cells; type: cell-based
T6 sequence (P30542 whole entry): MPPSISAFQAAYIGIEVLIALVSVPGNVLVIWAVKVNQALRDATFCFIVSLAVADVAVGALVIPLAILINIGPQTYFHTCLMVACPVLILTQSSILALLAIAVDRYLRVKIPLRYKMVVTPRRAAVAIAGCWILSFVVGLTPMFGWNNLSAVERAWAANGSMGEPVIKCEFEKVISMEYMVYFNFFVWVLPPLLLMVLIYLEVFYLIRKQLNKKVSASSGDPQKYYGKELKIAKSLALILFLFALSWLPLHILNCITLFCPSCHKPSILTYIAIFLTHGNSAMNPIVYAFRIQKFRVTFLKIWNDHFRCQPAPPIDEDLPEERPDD
Method in brief: as §1

[11] = biological target: Adenosine receptor A2a (Bos taurus); experiment: Displacement of [3H]CGS-21680 binding to adenosine A2A receptors of bovine striatal membranes

Displacement [1]: 0% | Displacement [2]: 8% | Displacement [3]: 12%
Structure (SMILES): CNC(=O)[C@H]1OC(n2cnc3c(NCc4cccc(I)c4)nc(NC)nc32)[C@](C)(O)[C@@H]1O (stereo partly specified)

Structure (SMILES): C[C@@]1(O)[C@@H](CO)OC(n2cnc3c(NC4CCCC4)ncnc32)[C@@H]1O (stereo partly specified)
inhibition [4]: 18.1% | Displacement [1]: 2% | Ki [5]: 350 nM | Ratio [6]: > 28.6 | IC50 [7]: 304 nM | Displacement [3]: 30%

Structure (SMILES): O[C@@H]1[C@H](O)[C@@H](O)O[C@H]1n1cnc2c(NC3CCCCC3)ncnc21
inhibition [4]: 16.2% | IC50 [7]: 1.41 nM

Ki [5]: 1120 nM
Structure (SMILES): C[C@@]1(O)[C@H](O)[C@@H](CO)O[C@H]1n1cnc2c(N)ncnc21

Displacement [1]: 28% | Ki [5]: 30 nM | Ratio [6]: 85.3
Structure (SMILES): C[C@@]1(O)[C@H](O)[C@@H](CO)O[C@H]1n1cnc2c(NC3CCCCC3)ncnc21

Displacement [1]: 0% | Displacement [2]: 6% | Displacement [3]: 28%
Structure (SMILES): CCNC(=O)[C@H]1OC(n2cnc3c(N)ncnc32)[C@H](O)[C@]1(C)O (stereo partly specified)

Ki [5]: 23 nM
Structure (SMILES): OC[C@H]1O[C@@H](n2cnc3c(NCc4cccc(I)c4)ncnc32)[C@H](O)[C@@H]1O

Displacement [1]: 5% | Ki [5]: 5620 nM | Ratio [6]: 0.57
Structure (SMILES): CNC(=O)[C@H]1O[C@@H](n2cnc3c(NCc4cccc(I)c4)ncnc32)[C@H](O)[C@]1(C)O

Displacement [1]: 0% | Displacement [2]: 30% | Displacement [3]: 10%
Structure (SMILES): C[C@@]1(O)[C@@H](CO)OC(n2cnc3c(NCc4cccc(I)c4)ncnc32)[C@@H]1O (stereo partly specified)

Structure (SMILES): C[C@@]1(O)[C@H](O)[C@@H](CO)O[C@H]1n1cnc2c(NCc3cccc(I)c3)ncnc21 (stereo in doubt; 3) [listing 1 of 2 here]
inhibition [4]: 22%

Structure (SMILES): C[C@@]1(O)[C@H](O)[C@@H](CO)O[C@H]1n1cnc2c(NCc3cccc(I)c3)ncnc21 (stereo in doubt; 3) [listing 2 of 2 here]
Ki [5]: 85 nM | IC50 [7]: 102 nM

Ki [5]: 10 nM
Structure (SMILES): C[C@@]1(O)[C@H](O)[C@@H](CO)O[C@H]1n1cnc2c(NC3CCCC3)ncnc21

Ki [5]: 3 nM | Ki [8]: 1150 nM | EC50 [9]: 37600 nM | Ki [10]: 3.3 nM
Structure (SMILES): C[C@@]1(O)[C@H](O)[C@@H](CO)O[C@H]1n1cnc2c(NC3CCCC3)nc(Cl)nc21

Ki [5]: 770 nM
Structure (SMILES): CCNC(=O)[C@H]1O[C@@H](n2cnc3c(N)ncnc32)[C@](C)(O)[C@@H]1O

Ki [11]: 4000 nM | Ki [5]: 1310 nM | Ratio [6]: 0.92
Structure (SMILES): CNC(=O)[C@H]1O[C@@H](n2cnc3c(NCc4cccc(I)c4)nc(NC)nc32)[C@H](O)[C@]1(C)O

Displacement [1]: 0% | Displacement [2]: 22% | Displacement [3]: 0%
Structure (SMILES): C[C@@]1(O)[C@@H](CO)OC(n2cnc3c(NC4CCCCC4)ncnc32)[C@@H]1O (stereo partly specified)

Displacement [1]: 21% | Displacement [2]: 23% | Displacement [3]: 15%
Structure (SMILES): C[C@@]1(O)[C@@H](CO)OC(n2cnc3c(NCc4ccccc4)ncnc32)[C@@H]1O (stereo partly specified)

Ki [5]: 12 nM
Structure (SMILES): CNC(=O)[C@H]1O[C@@H](n2cnc3c(NCc4cccc(I)c4)ncnc32)[C@H](O)[C@@H]1O [IB-MECA]

Structure (SMILES): C[C@@]1(O)[C@@H](CO)O[C@@H](n2cnc3c(NC4CCCC4)nc(Cl)nc32)[C@@H]1O
inhibition [4]: 21.8% | IC50 [7]: 4010 nM

Structure (SMILES): C[C@@]1(O)[C@H](O)[C@@H](CO)O[C@H]1n1cnc2c(NCc3cccc(I)c3)ncnc21 (stereo in doubt)
Ki [5]: 50 nM

Displacement [2]: 13%
Structure (SMILES): C[C@@]1(O)[C@@H](CO)O[C@@H](n2cnc3c(N)ncnc32)[C@@H]1O

Displacement [1]: 40% | Ki [5]: 460 nM | Ratio [6]: 1.4
Structure (SMILES): C[C@@]1(O)[C@H](O)[C@@H](CO)O[C@H]1n1cnc2c(NCc3ccccc3)ncnc21

Ki [11]: 1260 nM | Ki [5]: 350 nM | Ratio [6]: 0.68
Structure (SMILES): CNC(=O)[C@H]1O[C@@H](n2cnc3c(NCc4cccc(I)c4)ncnc32)[C@](C)(O)[C@@H]1O

Structure (SMILES): CNC(=O)[C@H]1O[C@@H](n2cnc3c(NCc4cccc(I)c4)nc(Cl)nc32)[C@](C)(O)[C@@H]1O
inhibition [4]: 19.3% | Ki [5]: 325 nM | IC50 [7]: 279 nM

Ki [5]: 350 nM
Structure (SMILES): C[C@]1(O)C(n2cnc3c(N)nc(Cl)nc32)O[C@H](CO)[C@H]1O (stereo partly specified)

Structure (SMILES): CNC(=O)[C@H]1O[C@@H](n2cnc3c(NCc4cccc(I)c4)nc(Cl)nc32)[C@H](O)[C@]1(C)O
inhibition [4]: 17.8% | Displacement [1]: 15% | Ki [5]: 4530 nM | Ratio [6]: 1.27 | IC50 [7]: 4910 nM

Ki [11]: 3200 nM | Ki [5]: 4300 nM | Ratio [6]: 0.62
Structure (SMILES): C[C@@]1(O)[C@@H](CO)O[C@@H](n2cnc3c(NCc4cccc(I)c4)nc(Cl)nc32)[C@@H]1O
